# In ChEMBL document CHEMBL4387722:
# Tests used:
# [1] = target: T1, Malate dehydrogenase, mitochondrial (Sus scrofa, UniProt P00346); experiment: Inhibition of refolded pig heart mitochondrial MDH preincubated with Escherichia coli GroEL/GroES for 45 mins using sodium mesoxalate as substrate followed by compound addition and measured after 20 to 30 mins by spectrometric analysis
# T1 sequence (P00346 whole entry): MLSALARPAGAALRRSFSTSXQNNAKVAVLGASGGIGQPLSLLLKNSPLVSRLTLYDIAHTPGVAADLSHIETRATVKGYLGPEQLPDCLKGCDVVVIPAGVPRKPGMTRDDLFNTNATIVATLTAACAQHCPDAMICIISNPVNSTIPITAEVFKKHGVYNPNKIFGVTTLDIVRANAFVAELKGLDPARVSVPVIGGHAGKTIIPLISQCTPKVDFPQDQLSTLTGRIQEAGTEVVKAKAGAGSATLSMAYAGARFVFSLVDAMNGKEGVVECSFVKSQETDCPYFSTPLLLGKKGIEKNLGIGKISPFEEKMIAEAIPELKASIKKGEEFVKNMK
# [2] = test system: Mycobacterium tuberculosis; experiment: Antitubercular activity against Mycobacterium tuberculosis H37Rv after 5 days at 200 uM relative to control; assay type: functional; conditions: 120 h
# In short: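 M. tuberculosis grown in liquid culture with compound at a fixed 200 μM for 5 days. Growth inhibition expressed as percent of control.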
# HSP60/HSP10 = HSP60/HSP10 (Homo sapiens, UniProt P10809); experiment: Inhibition of human HSP60 expressed in Escherichia coli Rosetta 2(DE3)/human HSP10 expressed in Escherichia coli Rosetta 2(DE3) pLysS cells assessed as reduction in HSP60/HSP10-mediated denatured pig heart mitochondrial MDH refolding by measuring MDH enzyme activity using sodium mesoxalate as substrate after 40 to 60 mins by spectrometric analysis
# [3] = Inhibition of refolded rhodanese (unknown origin) preincubated with Escherichia coli GroEL/GroES for 60 mins by measuring rhodanese enzyme activity followed by compound addition by Fe(SCN)3 dye based spectrometric analysis; set-up: species or system Homo sapiens
# [4] = Cytotoxicity against human HEK293 cells assessed as reduction in cell viability after 48 hrs by Alamar blue assay; assay type: cell-based
# In short: (§1)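 Alamar Blue viability read-out. Human liver (THLE-3) and kidney (HEK 293) cells incubated with compound for 48 h. Tested in dose-response to derive CC50.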
# [5] = target: T2, Phosphotyrosine protein phosphatase (Mycobacterium tuberculosis, UniProt A0A045ISB3); experiment: Inhibition of Mycobacterium tuberculosis His-tagged PtpB expressed in Escherichia coli Rosetta 2 (DE3) using pNPP as substrate after 30 mins by spectrophotometric method
# T2 sequence (A0A045ISB3 whole entry): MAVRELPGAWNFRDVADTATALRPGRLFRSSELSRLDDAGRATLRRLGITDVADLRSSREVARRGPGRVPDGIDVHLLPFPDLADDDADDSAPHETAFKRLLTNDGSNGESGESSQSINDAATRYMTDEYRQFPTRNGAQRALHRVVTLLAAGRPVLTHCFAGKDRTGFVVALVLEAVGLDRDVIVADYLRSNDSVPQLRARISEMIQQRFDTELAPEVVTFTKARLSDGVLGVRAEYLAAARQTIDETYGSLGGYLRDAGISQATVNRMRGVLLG
# [6] = target: T3, Tyrosine-protein phosphatase non-receptor type 1 (Homo sapiens, UniProt P18031); experiment: Inhibition of human PTPN1 expressed in Escherichia coli Rosetta 2 (DE3) using pNPP as substrate after 45 mins by spectrophotometric method
# T3 sequence (P18031 whole entry): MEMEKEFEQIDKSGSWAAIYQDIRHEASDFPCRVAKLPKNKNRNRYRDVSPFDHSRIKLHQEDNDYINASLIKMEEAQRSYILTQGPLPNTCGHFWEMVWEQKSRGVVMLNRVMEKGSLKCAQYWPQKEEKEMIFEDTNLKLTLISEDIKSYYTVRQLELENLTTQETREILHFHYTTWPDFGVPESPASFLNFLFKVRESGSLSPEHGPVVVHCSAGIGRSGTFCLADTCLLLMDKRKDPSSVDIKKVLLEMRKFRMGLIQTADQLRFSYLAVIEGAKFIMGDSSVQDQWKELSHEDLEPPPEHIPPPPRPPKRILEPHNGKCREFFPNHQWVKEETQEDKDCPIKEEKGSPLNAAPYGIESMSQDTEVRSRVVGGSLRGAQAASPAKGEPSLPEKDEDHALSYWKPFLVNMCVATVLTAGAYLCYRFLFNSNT
# [7] = Cytotoxicity against human THLE3 cells assessed as reduction in cell viability after 48 hrs by Alamar blue assay; assay type: cell-based; in short: as §1
# E. coli GroEL/ES [8] = target: T4, E. coli GroEL/ES (Escherichia coli, UniProt P0A6F5); experiment: Inhibition of Escherichia coli GroEL expressed in Escherichia coliDH5alpha/Escherichia coli GroES expressed in Escherichia coli BL21 (DE3) assessed as reduction in GroEL/GroES-mediated denatured pig heart mitochondrial MDH refolding by measuring MDH enzyme activity using sodium mesoxalate as substrate after 20 to 40 mins by spectrometric analysis
# E. coli GroEL/ES [9] = target: T4, E. coli GroEL/ES; experiment: Inhibition of Escherichia coli GroEL expressed in Escherichia coli DH5alpha/Escherichia coli GroES expressed in Escherichia coli BL21 (DE3) assessed as reduction in GroEL/GroES-mediated denatured rhodanese refolding by measuring rhodanese enzyme activity after 45 mins by Fe(SCN)3 dye based spectrometric analysis
# [10] = target: T5, Tyrosine-protein phosphatase non-receptor type 5 (Homo sapiens, UniProt P54829); experiment: Inhibition of human PTPN5 expressed in Escherichia coli Rosetta 2 (DE3) using pNPP as substrate after 45 mins by spectrophotometric method
# T5 sequence (P54829 whole entry): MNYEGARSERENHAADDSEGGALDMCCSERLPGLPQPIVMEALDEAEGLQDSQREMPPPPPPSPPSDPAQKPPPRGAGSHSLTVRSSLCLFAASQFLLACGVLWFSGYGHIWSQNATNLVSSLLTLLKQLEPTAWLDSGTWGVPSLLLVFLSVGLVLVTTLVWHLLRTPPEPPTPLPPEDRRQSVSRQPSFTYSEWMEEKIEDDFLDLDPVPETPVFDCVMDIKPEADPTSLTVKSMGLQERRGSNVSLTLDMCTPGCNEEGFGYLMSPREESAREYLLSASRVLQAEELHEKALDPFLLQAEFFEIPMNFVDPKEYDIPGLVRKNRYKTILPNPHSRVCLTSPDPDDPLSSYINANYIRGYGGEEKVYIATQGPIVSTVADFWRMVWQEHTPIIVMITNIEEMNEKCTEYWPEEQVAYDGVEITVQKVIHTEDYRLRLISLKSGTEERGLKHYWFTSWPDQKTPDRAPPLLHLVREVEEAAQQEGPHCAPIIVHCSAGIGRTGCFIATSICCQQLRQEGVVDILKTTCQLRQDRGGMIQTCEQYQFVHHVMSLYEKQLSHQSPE
# [11] = target: T6, Tyrosine-protein phosphatase non-receptor type 2 (Homo sapiens, UniProt P17706); experiment: Inhibition of human PTPN2 expressed in Escherichia coli Rosetta 2 (DE3) using pNPP as substrate after 45 mins by spectrophotometric method
# T6 sequence (P17706 whole entry): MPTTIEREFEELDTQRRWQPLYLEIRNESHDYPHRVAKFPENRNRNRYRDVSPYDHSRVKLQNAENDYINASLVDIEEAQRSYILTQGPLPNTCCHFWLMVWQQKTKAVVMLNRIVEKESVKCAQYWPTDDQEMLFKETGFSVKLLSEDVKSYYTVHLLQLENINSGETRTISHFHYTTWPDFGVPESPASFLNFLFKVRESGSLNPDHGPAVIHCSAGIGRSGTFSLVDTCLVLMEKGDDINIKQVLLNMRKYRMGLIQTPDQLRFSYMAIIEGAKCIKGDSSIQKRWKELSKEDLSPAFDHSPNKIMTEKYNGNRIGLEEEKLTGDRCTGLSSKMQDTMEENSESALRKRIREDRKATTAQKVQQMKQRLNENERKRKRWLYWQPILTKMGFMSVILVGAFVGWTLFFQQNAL
# HSP60/HSP10, sequence (P10809 whole entry): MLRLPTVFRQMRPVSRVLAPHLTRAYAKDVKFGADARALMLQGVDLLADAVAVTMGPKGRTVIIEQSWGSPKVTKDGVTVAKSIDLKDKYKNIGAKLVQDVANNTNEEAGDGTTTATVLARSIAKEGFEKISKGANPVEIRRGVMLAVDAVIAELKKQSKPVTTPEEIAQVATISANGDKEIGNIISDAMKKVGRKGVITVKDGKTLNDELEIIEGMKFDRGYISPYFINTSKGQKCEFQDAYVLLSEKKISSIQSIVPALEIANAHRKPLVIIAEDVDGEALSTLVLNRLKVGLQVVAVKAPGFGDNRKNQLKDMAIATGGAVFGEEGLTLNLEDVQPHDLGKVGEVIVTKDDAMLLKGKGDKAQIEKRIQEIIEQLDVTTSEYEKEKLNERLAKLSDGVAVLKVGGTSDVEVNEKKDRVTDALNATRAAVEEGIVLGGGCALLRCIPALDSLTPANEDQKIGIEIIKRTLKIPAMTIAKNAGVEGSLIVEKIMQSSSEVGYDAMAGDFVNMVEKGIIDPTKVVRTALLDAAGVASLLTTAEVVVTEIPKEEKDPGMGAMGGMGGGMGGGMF
# HSP60/HSP10, sequence (P61604 whole entry, further chain): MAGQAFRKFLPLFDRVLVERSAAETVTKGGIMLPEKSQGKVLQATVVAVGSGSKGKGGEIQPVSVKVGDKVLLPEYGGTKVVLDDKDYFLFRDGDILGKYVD
# T4 sequence (P0A6F5 whole entry, looked up): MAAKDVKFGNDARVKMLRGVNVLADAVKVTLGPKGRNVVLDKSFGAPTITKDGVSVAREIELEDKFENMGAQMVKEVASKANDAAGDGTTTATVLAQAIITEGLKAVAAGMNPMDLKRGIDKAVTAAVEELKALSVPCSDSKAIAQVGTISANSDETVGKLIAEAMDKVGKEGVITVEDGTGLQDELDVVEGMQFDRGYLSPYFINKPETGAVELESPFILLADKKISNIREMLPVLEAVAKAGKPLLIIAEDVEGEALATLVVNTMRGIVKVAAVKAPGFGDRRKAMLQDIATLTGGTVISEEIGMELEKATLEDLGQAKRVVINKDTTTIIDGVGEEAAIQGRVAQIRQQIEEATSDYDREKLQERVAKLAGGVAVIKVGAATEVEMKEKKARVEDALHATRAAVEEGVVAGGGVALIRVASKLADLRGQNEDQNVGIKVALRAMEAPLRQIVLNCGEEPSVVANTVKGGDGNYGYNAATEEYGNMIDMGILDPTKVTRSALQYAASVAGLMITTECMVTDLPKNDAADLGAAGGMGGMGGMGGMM
Structure (SMILES),IC50 [1],inhibition at 200 µM [2],IC50 (HSP60/HSP10),IC50 [3],CC50 at 48 h [4],IC50 [5],IC50 [6],CC50 at 48 h [7],IC50 (E. coli GroEL/ES [8]),IC50 (E. coli GroEL/ES [9]),IC50 [10],IC50 [11]
O=S(=O)(Nc1ccc(-c2nc3ccccc3o2)cc1)c1ccc(Cl)c(C(F)(F)F)c1,> 63 µM,18%,12 µM,> 100 µM,69 µM,29 µM,28 µM,81 µM,23 µM,67 µM,34 µM,28 µM
O=S(=O)(Nc1ccc2oc(-c3ccccc3)nc2c1)c1ccccc1F,> 63 µM,12%,> 100 µM,> 100 µM,72 µM,80 µM,59 µM,53 µM,> 100 µM,171 µM,44 µM,69 µM
O=S(=O)(Nc1ccc2oc(-c3ccccc3)nc2c1)c1cccc(C(F)(F)F)c1,> 63 µM,41%,> 100 µM,> 100 µM,> 100 µM,77 µM,83 µM,58 µM,95 µM,180 µM,45 µM,76 µM
O=S(=O)(Nc1ccc2oc(-c3ccccc3)nc2c1)c1ccc(C(F)(F)F)cc1,> 63 µM,0%,> 100 µM,> 100 µM,74 µM,26 µM,36 µM,49 µM,64 µM,159 µM,27 µM,44 µM
O=S(=O)(Nc1ccc2oc(-c3ccccc3)nc2c1)c1ccc(Cl)cc1,> 63 µM,0%,> 100 µM,> 100 µM,65 µM,56 µM,44 µM,40 µM,> 100 µM,149 µM,26 µM,35 µM
COc1ccc(Cl)cc1S(=O)(=O)Nc1ccc(-c2nc3ccccc3o2)cc1,> 63 µM,0%,> 100 µM,> 100 µM,75 µM,29 µM,21 µM,42 µM,59 µM,83 µM,37 µM,28 µM
O=S(=O)(Nc1ccc(-c2nc3ccccc3o2)cc1)c1ccccc1F,> 63 µM,8%,> 100 µM,> 100 µM,> 100 µM,85 µM,55 µM,> 100 µM,> 100 µM,180 µM,70 µM,80 µM
O=S(=O)(Nc1ccc2oc(-c3ccccc3)nc2c1)c1cccc(O)c1,> 63 µM,3%,76 µM,> 100 µM,> 100 µM,98 µM,> 100 µM,79 µM,58 µM,103 µM,72 µM,> 100 µM
O=S(=O)(Nc1ccc2oc(-c3ccccc3)nc2c1)c1ccc(F)cc1,> 63 µM,47%,> 100 µM,> 100 µM,68 µM,85 µM,78 µM,38 µM,> 100 µM,195 µM,41 µM,61 µM
O=S(=O)(Nc1ccc(-c2nc3ccccc3o2)cc1)c1ccccc1Cl,> 63 µM,11%,> 100 µM,> 100 µM,> 100 µM,47 µM,59 µM,> 100 µM,86 µM,171 µM,51 µM,64 µM
O=S(=O)(Nc1ccc(-c2nc3ccccc3o2)cc1)c1ccccc1O,> 63 µM,0%,> 100 µM,> 100 µM,> 100 µM,31 µM,33 µM,81 µM,83 µM,126 µM,36 µM,57 µM
O=S(=O)(Nc1ccc(-c2nc3ccccc3o2)cc1)c1cccc(Cl)c1,> 63 µM,33%,54 µM,> 100 µM,> 100 µM,43 µM,37 µM,83 µM,79 µM,168 µM,545 µM,67 µM
Cc1cccc(S(=O)(=O)Nc2ccc(-c3nc4ccccc4o3)cc2)c1,> 63 µM,13%,> 100 µM,> 100 µM,> 100 µM,40 µM,37 µM,81 µM,92 µM,165 µM,28 µM,40 µM
CS(=O)(=O)Nc1ccc(-c2nc3ccccc3o2)cc1,> 63 µM,23%,> 100 µM,> 100 µM,> 100 µM,> 100 µM,> 100 µM,> 100 µM,> 100 µM,> 250 µM,> 100 µM,> 100 µM
